25 compounds from ChEMBL document CHEMBL1151751, “Bisphosphonate inhibition of a Plasmodium farnesyl diphosphate synthase and a general method for predicting cell-based activity from enzyme data” (J Med Chem, 2008) can be followed below.

For one assay, the system named is Plasmodium falciparum. Kind of assay: Growth inhibition of Plasmodium falciparum. The class given is functional, organism-based.
The nature of assay [1]: Inhibition of Plasmodium vivax FPPS expressed in Escherichia coli BL21 by spectrophotometric assay. Summed up: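 Recombinant enzyme from lysed cells (lysozyme, nuclease, protease inhibitors), purified on Ni-NTA resin. The GPP + IPP condensation was followed at room temperature by a continuous spectrophotometric phosphate-release assay in 25 mM Hepes, 2.5 mM MgCl₂, pH 7.4. Inhibitors were preincubated with enzyme for 30 min at room temperature. IC50 was obtained by fitting the dose–response curve.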

For a further assay, the system named is Plasmodium berghei. The assay is described as follows: Antiparasitic activity against Plasmodium berghei ANKA infected BALB/c mice (Mus musculus) as reduced parasitaemia. Format: functional. Also noted: scale not given: the % may be the effect or the level left.

Each structure is given as a SMILES string.

One may read the pIC50 as −log10 of the IC50, conventionally taken in molar units. In the case of `O=P(O)(O)C(Nc1nccs1)P(=O)(O)O`, the IC50 in the assay with Plasmodium falciparum (read-out: IC50) was 120 µM; with Plasmodium falciparum (read-out: pIC50 (converted)) it was 126 µM; in assay [1], 0.71 µM. The same compound returned a negative logarithm of the IC50 (pIC50) in assay [1] of 6.1.
In the same order, the values of `Cc1cccc(CC(O)(P(=O)(O)O)P(=O)(O)O)c1` are 23 µM, 25.1 µM, 2.3 µM and 5.6.
Consider `O=P(O)(O)C(O)(Cc1cccc(Cl)c1)P(=O)(O)O`, for which the results for the IC50 (in the assay on Plasmodium falciparum (read-out: IC50); in the assay on Plasmodium falciparum (read-out: pIC50 (converted)); in assay [1]) were 4.3 µM, 3.98 µM and 0.63 µM, respectively. The same compound had a pIC50 in assay [1] of 6.2.
The corresponding values for `O=P(O)(O)C(O)(Cc1cccc(C(F)(F)F)c1)P(=O)(O)O` are 3.8 µM, 3.98 µM, 0.68 µM and 6.2.
The corresponding values for `O=P(O)(O)C(O)(Cc1cccc(F)c1)P(=O)(O)O` are 6.4 µM, 6.31 µM, 0.63 µM and 6.2.
In the same order, the values of `Cc1ccc(C)c(COc2ccc(C)nc2NC(P(=O)(O)O)P(=O)(O)O)c1` are 200 µM, 200 µM, 98 µM and 4.
In the case of `O=P(O)(O)C(CNc1ccccn1)P(=O)(O)O`, the results for the IC50 (with Plasmodium falciparum (read-out: IC50); with Plasmodium falciparum (read-out: pIC50 (converted)); in assay [1]) were 28 µM, 25.1 µM and 0.82 µM, respectively. Also, the negative-log IC50 (pIC50) in assay [1] came to 6.1.
Consider `CN(CCc1ccccc1)CCC(O)(P(=O)(O)O)P(=O)(O)O`, for which, in the assay with Plasmodium falciparum (read-out: pIC50 (converted)), the IC50 is 31.6 µM. For the same compound, in assay [1], the IC50 came to 0.4 µM and the pIC50 amounted to 6.4.
On to `O=P(O)(O)C(O)(Cc1cccc(Br)c1)P(=O)(O)O`, for which the IC50 is 22 µM in the assay with Plasmodium falciparum (read-out: IC50), 20 µM in the assay on Plasmodium falciparum (read-out: pIC50 (converted)) and 0.88 µM in assay [1]. The pIC50 in assay [1] was found to be 6.1.
The corresponding values for `CN(Cc1ccccc1)C(P(=O)(O)O)P(=O)(O)O` are 180 µM, 200 µM, 0.87 µM and 6.1.
In the same order, the values of `O=P(O)(O)C(O)(Cc1ccccn1)P(=O)(O)O` are 220 µM, 200 µM, 0.9 µM and 6.
In the case of `CCCC(O)(P(=O)(O)O)P(=O)(O)O`, the IC50 with Plasmodium falciparum (read-out: pIC50 (converted)) was 126 µM; in assay [1], 0.78 µM. In addition, the pIC50 in assay [1] was 6.1.
With `CCCCCCCCCC(O)(P(=O)(O)O)P(=O)(O)O`, in assay [1], the IC50 was found to be 0.71 µM and the negative-log IC50 (pIC50) was 6.1. Besides, in the assay on Plasmodium berghei, the Activity is 80%.
As to `CN(CCCc1ccccc1)CCC(O)(P(=O)(O)O)P(=O)(O)O`, the IC50 in the assay on Plasmodium falciparum (read-out: pIC50 (converted)) is 25.1 µM. Moreover, in assay [1], the IC50 turned out to be 0.45 µM and the negative-log IC50 (pIC50) is 6.3.
Turning to `O=P(O)(O)C(Nc1ccc(Cl)cn1)P(=O)(O)O`, the IC50 in the assay on Plasmodium falciparum (read-out: pIC50 (converted)) is 10 µM.
Regarding `CCCCCCC(O)(P(=O)(O)O)P(=O)(O)O`, the results for the IC50 (with Plasmodium falciparum (read-out: IC50); in the assay on Plasmodium falciparum (read-out: pIC50 (converted)); in assay [1]) were 1.4 µM, 1.26 µM and 0.63 µM, respectively. Besides, the pIC50 in assay [1] was found to be 6.2.
In assay [1], `O=P(O)(O)C(O)(CSc1ccncc1)P(=O)(O)O` gave an IC50 of 1.2 µM and a pIC50 of 5.9.
As for `CCCCCCCCCCCCCC(O)(P(=O)(O)O)P(=O)(O)O`, the IC50 in the assay with Plasmodium falciparum (read-out: pIC50 (converted)) is 2 µM. In assay [1], this compound gave an IC50 of 4.1 µM and a pIC50 of 5.4.
As for `CN(CCCCc1ccccc1)CCC(O)(P(=O)(O)O)P(=O)(O)O`, the IC50 with Plasmodium falciparum (read-out: pIC50 (converted)) is 3.16 µM.
For the compound `O=P(O)(O)C(O)(Cc1ccccc1)P(=O)(O)O`, the IC50 was 11 µM in the assay with Plasmodium falciparum (read-out: IC50) and 10 µM in the assay with Plasmodium falciparum (read-out: pIC50 (converted)).
The corresponding values for `O=P([O-])(O)C(O)(CC1=[n+]2ccccc2=NC1)P(=O)(O)O` (stereo not given) are 90 µM and 100 µM.
For the compound `CCCCCCCCCNC(P(=O)(O)O)P(=O)(O)O` [(NONYLAMINO)METHYLENEDIPHOSPHONIC ACID], the IC50 with Plasmodium falciparum (read-out: pIC50 (converted)) is 100 µM. In assay [1], this compound showed an IC50 of 5.2 µM and a negative-log IC50 (pIC50) of 5.3. In the assay on Plasmodium berghei, this compound returned an Activity of 80%.
For the compound `CCCCCCCCNC(P(=O)(O)O)P(=O)(O)O` [(OCTYLAMINO)METHYLENEDIPHOSPHONIC ACID], the IC50 in the assay on Plasmodium falciparum (read-out: IC50) is 12 µM; in the assay on Plasmodium falciparum (read-out: pIC50 (converted)), 12.6 µM; in assay [1] it was 0.49 µM. The compound further returned a negative-log IC50 (pIC50) in assay [1] of 6.3.
In the same order, the values of `CCCCCN(C)CCC(O)(P(=O)(O)O)P(=O)(O)O` [IBANDRONIC ACID] are 74 µM, 79.4 µM, 0.92 µM and 6.
`O=P(O)(O)C(O)(Cn1ccnc1)P(=O)(O)O` [ZOLEDRONIC ACID]: the IC50 in the assay with Plasmodium falciparum (read-out: pIC50 (converted)) was 158 µM.
